In ChEMBL document CHEMBL4033800, “Further Developments of the Phenyl-Pyrrolyl Pentane Series of Nonsteroidal Vitamin D Receptor Modulators as Anticancer Agents” (J Med Chem, 2018):
Activity calls are given as the source filed them. The calls are words filed in the database; no cut-off is given here.

Assays:
MCF7 [1] = assay: Induction of cell cycle arrest in human MCF7 cells assessed as accumulation at G0/G1 phase at 1 uM after 24 hrs by propidium iodide-staining based flow cytometry (reference value: 56.03%); format: functional
MCF7 [2] = assay: Induction of apoptosis in human MCF7 cells assessed as necrotic cells at 1 uM after 24 hrs by Annexin V-FITC/propidium iodide-staining based flow cytometry (reference value: 0.031%); format: functional
Mus musculus [3] = assay: Hypercalcemic effect in ICR mouse at 0.5 ug/kg, ip administered for 7 days measured on day 8 post-dose by MTB-based assay relative to control; format: ADME, organism-based; details: in vivo, 0.0005 mg/kg, 168 h
In short: (§1)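 Mice were dosed i.p. over a 7-day period and serum calcium was then measured. Each dose level was compared with a vehicle-treated control group (saline cited as the comparator). Data are mean ± SEM, n = 6 per group. Significance versus vehicle was reported at p < 0.05, 0.01 and 0.001.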

[4] = Drug uptake in human MCF7 cells at 1 uM after 30 mins by HPLC analysis; format: ADME, cell-based; details: mcf7, 0.5 h
In short: (§2)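 MCF7 cells were given 1 µM compound in medium with 10% FBS for 10 or 30 min. Cells and medium were extracted separately with chloroform/methanol (3:1, v/v) and analysed by HPLC. Mean ± SEM, n = 3.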

[5] = Drug metabolism in human MCF7 cells at 1 uM after 24 hrs by HPLC analysis; format: ADME, cell-based; details: read-out: Drug metabolism
In short: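 MCF7 cells were incubated 24 h with 1 µM compound, alongside a medium-only incubation without cells. Mixtures were extracted with chloroform/methanol (3:1, v/v) and quantified by HPLC. Mean ± SEM, n = 3.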

MCF7 [6] = assay: Induction of apoptosis in human MCF7 cells assessed as late apoptotic cells at 1 uM after 24 hrs by Annexin V-FITC/propidium iodide-staining based flow cytometry (reference value: 0.062%); format: functional
Mus musculus [7] = assay: Hypercalcemic effect in ICR mouse assessed as serum calcium levels at 5 ug/kg, ip administered for 7 days measured on day 8 post-dose by MTB-based assay (reference value: 7.05 mg/dl); format: ADME, organism-based; details: in vivo, 0.005 mg/kg, 168 h; in short: as §1
MCF7 [8] = assay: Induction of apoptosis in human MCF7 cells assessed as viable cells at 1 uM after 24 hrs by Annexin V-FITC/propidium iodide-staining based flow cytometry (reference value: 98.2%); format: functional; details: MCF7, 24 h, read-out: Activity
[9] = Drug uptake in human MCF7 cells at 1 uM after 10 mins by HPLC analysis; format: ADME, cell-based; details: mcf7, 10 min; in short: as §2
MCF7 [10] = assay: Induction of cell cycle arrest in human MCF7 cells assessed as accumulation at S phase at 1 uM after 24 hrs by propidium iodide-staining based flow cytometry (reference value: 31.55%); format: functional
MCF7 [11] = assay: Induction of apoptosis in human MCF7 cells assessed as early apoptotic cells at 1 uM after 24 hrs by Annexin V-FITC/propidium iodide-staining based flow cytometry (reference value: 1.74%); format: functional
[12] = Half life in iv dosed Sprague-Dawley rat; format: ADME, organism-based; details: in vivo
MCF7 [13] = assay: Induction of cell cycle arrest in human MCF7 cells assessed as accumulation at G2/M phase at 1 uM after 24 hrs by propidium iodide-staining based flow cytometry (reference value: 12.41%); format: functional
Mus musculus [14] = assay: Toxicity in BALB/c nude mouse xenografted with human MCF7 cells assessed as change in body weight at 10 mg/kg, ip administered every other day relative to control; format: organism-based; details: in vivo
In short: (§3)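 MCF7 cells transplanted orthotopically into the breast of athymic nude mice. Dosing at 10 mg/kg i.p. in vehicle of polyoxyethylated castor oil/ethanol/saline 1:1:18, with vehicle and saline control groups. Body weight, tumor volume and serum calcium followed.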

MCF7 [15] = assay: Antitumor activity against human MCF7 cells xenografted in BALB/c nude mouse assessed as tumor growth inhibition at 10 mg/kg, ip administered every other day; format: functional, organism-based; in short: as §3
MCF7 [16] = assay: Antiproliferative activity against human MCF7 cells after 48 hrs by MTT assay; format: functional, cell-based; details: MCF7, 48 h
Vitamin D3 receptor = biological target: T1, Vitamin D3 receptor (Homo sapiens, UniProt P11473); assay: Displacement of fluormone VDR red from human full length VDR after 4 hrs by fluorescence polarization assay
T1 sequence (P11473 whole entry): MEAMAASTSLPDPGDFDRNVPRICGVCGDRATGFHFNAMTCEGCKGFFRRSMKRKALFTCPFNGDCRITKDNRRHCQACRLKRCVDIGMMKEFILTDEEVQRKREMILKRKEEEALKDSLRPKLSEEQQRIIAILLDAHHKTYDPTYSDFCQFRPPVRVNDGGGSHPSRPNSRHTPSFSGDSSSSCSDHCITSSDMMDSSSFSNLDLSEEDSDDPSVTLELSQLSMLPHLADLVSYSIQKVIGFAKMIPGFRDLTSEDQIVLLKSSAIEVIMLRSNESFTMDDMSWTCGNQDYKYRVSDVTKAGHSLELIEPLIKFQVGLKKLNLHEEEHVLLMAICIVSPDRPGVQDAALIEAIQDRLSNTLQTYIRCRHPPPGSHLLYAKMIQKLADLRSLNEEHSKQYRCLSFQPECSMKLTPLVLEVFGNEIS

PC-3 = assay: Antiproliferative activity against human PC3 cells after 48 hrs by MTT assay; format: functional, cell-based; details: PC-3, 48 h
L02 = assay: Antiproliferative activity against human L02 cells after 48 hrs by MTT assay; format: cell-based; details: L02, 48 h
Mus musculus [17] = assay: Toxicity in BALB/c nude mouse xenografted with human MCF7 cells assessed increase in serum calcium levels at 10 mg/kg, ip administered every other day relative to control; format: organism-based; details: in vivo; in short: as §3
Caco-2 = assay: Antiproliferative activity against human Caco2 cells after 48 hrs by MTT assay; format: functional, cell-based; details: Caco-2, 48 h
Mus musculus [18] = assay: Hypercalcemic effect in ICR mouse at 0.5 to 5 mg/kg/day, ip administered for 7 days measured on day 8 post-dose by MTB-based assay relative to control; format: ADME, organism-based; details: in vivo, 168 h; in short: as §1
HepG2 = assay: Antiproliferative activity against human HepG2 cells after 48 hrs by MTT assay; format: functional, cell-based; details: HepG2, 48 h
MCF7 [19] = assay: Induction of apoptosis in human MCF7 cells xenografted in BALB/c nude mouse at 10 mg/kg, ip administered every other day by TUNEL assay; format: functional, organism-based
In short: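 Apoptosis in MCF7 orthotopic tumor sections from nude mice given 10 mg/kg i.p. was scored by TUNEL staining.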

Mus musculus [20] = assay: Hypercalcemic effect in ICR mouse at 30 mg/kg/day, ip administered for 7 days measured on day 8 post-dose by MTB-based assay relative to control; format: ADME, organism-based; details: in vivo, 168 h; in short: as §1

| Structure (SMILES) | Activity (MCF7 [1]) [%] | Activity (MCF7 [2]) [%] | Drug uptake [4] | Activity (MCF7 [6]) [%] | viability at 1 µM (MCF7 [8]) [%] | Drug uptake [9] | Activity (MCF7 [10]) [%] | Activity (MCF7 [11]) [%] | Activity (MCF7 [13]) [%] | other results |
| --- | --- | --- | --- | --- | --- | --- | --- | --- | --- | --- |
| C=C1/C(=C\C=C2/CCC[C@]3(C)[C@@H]([C@H](C)CCCC(C)(C)O)CC[C@@H]23)C[C@@H](O)C[C@@H]1O [CALCITRIOL] | 63.49 | 0.15 | 10.4% | 3.44 | 89.8 | 6.5% | 23.9 | 6.59 | 12.61 | Activity (Mus musculus [3]): Non-Toxic; metabolised at 24 h, 1 µM [5]: 27%; Activity (Mus musculus [7]): 11.04 mg/dL; half-life [12]: 256 min |
| CCN(CC)CCNC(=O)c1ccc(C(CC)(CC)c2ccc(OCCC(O)(CC)CC)c(C)c2)n1CC | 68.92 | 0.24 | Active | 2.81 | 89.2 | Active | 26.31 | 7.74 | 4.77 | Activity (Mus musculus [14]): Non-Toxic; TGI (MCF7 [15]): Active; IC50 (MCF7 [16]): 550 nM; IC50 (Vitamin D3 receptor): 271 nM; IC50 (PC-3): 3.35 µM; IC50 (L02): 2290 nM; Activity (Mus musculus [17]): Non-Toxic; IC50 (Caco-2): 1630 nM; Activity (Mus musculus [18]): Non-Toxic; IC50 (HepG2): 230 nM; Activity (MCF7 [19]): Active; Activity (Mus musculus [20]): Toxic |
